tested on: MCF7; experiment: Cytotoxicity against human MCF7 cells after 3 days by SRB assay; assay type: functional, cell-based; conditions: MCF7, 72 h
Outline: (§1)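 Cells kept in RPMI-1640 with 2 mM L-glutamine, 25 mM HEPES and 10% FBS at 37 °C, 5% CO2. Seeding per well: MCF-7 5000, NCI/ADR 7500, NCI-H460 5000, SF-268 7500; 24 h adherence. Compound at 0.001 to 1000 nM, triplicate wells, 3 days. TCA fixation 1 h at 4 °C, 0.2% SRB 20 min, bound dye extracted in 10 mM Tris, absorbance at 515 nm.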

Row | Structure (SMILES) | IC50 [nM]
1 | CC1=C/C[C@@H](/C(C)=C/c2csc(C)n2)OC(=O)C[C@H](O)C(C)(C)C(=O)[C@H](C)[C@@H](O)[C@@H](C)C\C=C\1 | 47
2 | CC1=C/C[C@@H](/C(C)=C/c2csc(C)n2)OC(=O)C[C@H](O)C(C)C(=O)[C@H](C)[C@@H](O)[C@@H](C)C\C=C\1 (stereo not given in full) | 250
3 | C/C1=C/C[C@@H](/C(C)=C/c2csc(C)n2)OC(=O)C[C@H](O)C(C)(C)C(=O)[C@H](C)[C@@H](O)[C@@H](C)C(=O)CC1 | 500
4 | C/C(=C\c1csc(C)n1)[C@@H]1C/C=C\CCC[C@H](C)[C@H](O)[C@@H](C)C(=O)C(C)(C)[C@@H](O)CC(=O)O1 [EPOTHILONE C] | 97
5 | C/C1=C/C[C@@H](/C(C)=C/c2csc(C)n2)OC(=O)C[C@H](O)C(C)(C)C(=O)[C@H](C)[C@@H](O)[C@@H](C)CCC1 [EPOTHILONE D] | 16

tested on: not listed separately; experiment: Cytotoxicity against human NCI/ADR cells after 3 days by SRB assay; assay type: functional, cell-based; conditions: NCI/ADR-RES, 72 h; outline: as §1

Row | Structure (SMILES) | IC50 [nM]
6 | CC1=C/C[C@@H](/C(C)=C/c2csc(C)n2)OC(=O)C[C@H](O)C(C)(C)C(=O)[C@H](C)[C@@H](O)[C@@H](C)C\C=C\1 | 250
7 | CC1=C/C[C@@H](/C(C)=C/c2csc(C)n2)OC(=O)C[C@H](O)C(C)C(=O)[C@H](C)[C@@H](O)[C@@H](C)C\C=C\1 (stereo not given in full) | 395
8 | C/C1=C/C[C@@H](/C(C)=C/c2csc(C)n2)OC(=O)C[C@H](O)C(C)(C)C(=O)[C@H](C)[C@@H](O)[C@@H](C)C(=O)CC1 | > 1000
9 | C/C(=C\c1csc(C)n1)[C@@H]1C/C=C\CCC[C@H](C)[C@H](O)[C@@H](C)C(=O)C(C)(C)[C@@H](O)CC(=O)O1 [EPOTHILONE C] | 310
10 | C/C1=C/C[C@@H](/C(C)=C/c2csc(C)n2)OC(=O)C[C@H](O)C(C)(C)C(=O)[C@H](C)[C@@H](O)[C@@H](C)CCC1 [EPOTHILONE D] | 44

tested on: SF-268; experiment: Cytotoxicity against human SF268 cells after 3 days by SRB assay; assay type: functional, cell-based; conditions: SF-268, 72 h; outline: as §1

Row | Structure (SMILES) | IC50 [nM]
11 | CC1=C/C[C@@H](/C(C)=C/c2csc(C)n2)OC(=O)C[C@H](O)C(C)(C)C(=O)[C@H](C)[C@@H](O)[C@@H](C)C\C=C\1 | 92
12 | CC1=C/C[C@@H](/C(C)=C/c2csc(C)n2)OC(=O)C[C@H](O)C(C)C(=O)[C@H](C)[C@@H](O)[C@@H](C)C\C=C\1 (stereo not given in full) | 390
13 | C/C1=C/C[C@@H](/C(C)=C/c2csc(C)n2)OC(=O)C[C@H](O)C(C)(C)C(=O)[C@H](C)[C@@H](O)[C@@H](C)C(=O)CC1 | > 1000
14 | C/C(=C\c1csc(C)n1)[C@@H]1C/C=C\CCC[C@H](C)[C@H](O)[C@@H](C)C(=O)C(C)(C)[C@@H](O)CC(=O)O1 [EPOTHILONE C] | 340
15 | C/C1=C/C[C@@H](/C(C)=C/c2csc(C)n2)OC(=O)C[C@H](O)C(C)(C)C(=O)[C@H](C)[C@@H](O)[C@@H](C)CCC1 [EPOTHILONE D] | 18

tested on: NCI-H460; experiment: Cytotoxicity against human NCI-H460 cells after 3 days by SRB assay; assay type: functional, cell-based; conditions: NCI-H460, 72 h; outline: as §1

Row | Structure (SMILES) | IC50 [nM]
16 | CC1=C/C[C@@H](/C(C)=C/c2csc(C)n2)OC(=O)C[C@H](O)C(C)(C)C(=O)[C@H](C)[C@@H](O)[C@@H](C)C\C=C\1 | 47
17 | CC1=C/C[C@@H](/C(C)=C/c2csc(C)n2)OC(=O)C[C@H](O)C(C)C(=O)[C@H](C)[C@@H](O)[C@@H](C)C\C=C\1 (stereo not given in full) | 345
18 | C/C1=C/C[C@@H](/C(C)=C/c2csc(C)n2)OC(=O)C[C@H](O)C(C)(C)C(=O)[C@H](C)[C@@H](O)[C@@H](C)C(=O)CC1 | > 1000
19 | C/C(=C\c1csc(C)n1)[C@@H]1C/C=C\CCC[C@H](C)[C@H](O)[C@@H](C)C(=O)C(C)(C)[C@@H](O)CC(=O)O1 [EPOTHILONE C] | 280
20 | C/C1=C/C[C@@H](/C(C)=C/c2csc(C)n2)OC(=O)C[C@H](O)C(C)(C)C(=O)[C@H](C)[C@@H](O)[C@@H](C)CCC1 [EPOTHILONE D] | 30

Source: ChEMBL document CHEMBL1147229, “Isolation and characterization of new epothilone analogues from recombinant Myxococcus xanthus fermentations” (J Nat Prod, 2003)
